According to ChEMBL document CHEMBL1159028, “Antimicrobial agents from Licaria puchuri-major and their synergistic effect with polygodial” (1992):
Values after ≈ are worked out from the molar mass of the structure shown.

Experiments:
Assay type in all cases: functional
[1] = system: Corynebacterium ammoniagenes; assay: Antimicrobial activity against Brevibacterium ammoniagenes ATCC 6872 after 2 days by twofold serial broth dilution method; conditions: ATCC 6872, 48 h
Method in brief: (§1)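 ATCC strains were revived from freeze-dried stock, then grown in medium of 0.8% nutrient broth, 0.5% yeast extract and 0.1% glucose. Twofold serial broth dilution used compound in DMF (1% DMF final), with a top concentration of 800 µg/ml. Cultures were stationary for 2 days, and growth was read as turbidity at OD 660 nm. MIC was the lowest concentration with no growth.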

Escherichia coli = assay: Antimicrobial activity against Escherichia coli ATCC 9637 after 2 days by twofold serial broth dilution method; conditions: ATCC 9637, 48 h; method in brief: as §1
Cutibacterium acnes = assay: Antimicrobial activity against Propionibacterium acnes ATCC 11827 after 2 days by twofold serial broth dilution method; conditions: ATCC 11827, 48 h; method in brief: as §1
Klebsiella aerogenes = assay: Antimicrobial activity against Enterobacter aerogenes ATCC 13048 after 2 days by twofold serial broth dilution method; conditions: ATCC 13048, 48 h; method in brief: as §1
Bacillus subtilis = assay: Antimicrobial activity against Bacillus subtilis ATCC 9372 after 2 days by twofold serial broth dilution method; conditions: ATCC 9372, 48 h; method in brief: as §1
Saccharomyces cerevisiae = assay: Antimicrobial activity against Saccharomyces cerevisiae ATCC 7754 after 2 days by twofold serial broth dilution method; conditions: ATCC 7754, 48 h
Method in brief: (§2)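 Yeasts were grown in 2.5% malt extract broth. Twofold serial broth dilution used compound in DMF (1% DMF final), with a top concentration of 800 µg/ml. After 2 days of stationary culture, turbidity was read at OD 660 nm. MIC was the lowest concentration with no growth. Checkerboard combinations with polygodial were tested at least twice per fungus.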

Cyberlindnera jadinii = assay: Antimicrobial activity against Candida utilis ATCC 9226 after 2 days by twofold serial broth dilution method; conditions: Williopsis jadinii, ATCC 9226, 48 h; method in brief: as §2
Malassezia furfur = assay: Antimicrobial activity against Pityrosporum ovale ATCC 14521 by twofold serial broth dilution method
Method in brief: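 Medium: 1% bactopeptone, 0.5% yeast extract, 1% glucose and 0.1% corn oil. Twofold broth dilution used compound in DMF (1% final), with a top concentration of 800 µg/ml. Culture was stationary for 2 days, and growth was scored visually. MIC was the lowest concentration without growth. Checkerboard combinations with polygodial were tested at least twice.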

Penicillium chrysogenum = assay: Antimicrobial activity against Penicillium chrysogenum ATCC 10106 after 5 days by twofold serial broth dilution method; conditions: ATCC 10106, 120 h
Method in brief: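 Mould was grown in 2.5% malt extract broth with shaking. Compound in DMF (1% final) was serially diluted twofold, to a maximum of 800 µg/ml. Growth was judged by eye after 5 days. MIC was the lowest concentration showing no growth.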

Pseudomonas aeruginosa = assay: Antimicrobial activity against Pseudomonas aeruginosa ATCC 10145 after 2 days by twofold serial broth dilution method; conditions: ATCC 10145, 48 h; method in brief: as §1
Staphylococcus aureus = assay: Antimicrobial activity against Staphylococcus aureus ATCC 12598 after 2 days by twofold serial broth dilution method; conditions: ATCC 12598, 48 h; method in brief: as §1
Streptococcus mutans = assay: Antimicrobial activity against Streptococcus mutans ATCC 25175 after 2 days by twofold serial broth dilution method; conditions: ATCC 25175, 48 h
Method in brief: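 ATCC strain grown in 3.7% brain heart infusion broth. Twofold serial broth dilution used compound dissolved in DMF (1% DMF final), with a top concentration of 800 µg/ml. After 2 days of stationary culture, growth was read as turbidity at OD 660 nm. MIC was the lowest concentration with no growth.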

SMILES	MIC [1] [µg/mL]	MIC (Escherichia coli) [µg/mL]	MIC (Cutibacterium acnes) [µg/mL]	MIC (Klebsiella aerogenes) [µg/mL]	MIC (Bacillus subtilis) [µg/mL]	MIC (Saccharomyces cerevisiae) [µg/mL]	MIC (Cyberlindnera jadinii) [µg/mL]	MIC (Malassezia furfur) [µg/mL]	MIC (Penicillium chrysogenum) [µg/mL]	MIC (Pseudomonas aeruginosa) [µg/mL]	MIC (Staphylococcus aureus) [µg/mL]	MIC (Streptococcus mutans) [µg/mL]
C=C(C)[C@H]1CC=C(C)CC1 [D-LIMONENE]	> 800	> 800	50 (≈ 0.367 mM)	> 800	800 (≈ 5.87 mM)	50 (≈ 0.367 mM)	200 (≈ 1.47 mM)	200 (≈ 1.47 mM)	> 800	> 800	> 800	100 (≈ 0.734 mM)
CC(C)=CCC/C(C)=C/CO [GERANIOL]	400 (≈ 2.59 mM)	800 (≈ 5.19 mM)	200 (≈ 1.3 mM)	> 800	400 (≈ 2.59 mM)	400 (≈ 2.59 mM)	400 (≈ 2.59 mM)	100 (≈ 0.648 mM)	200 (≈ 1.3 mM)	> 800	800 (≈ 5.19 mM)	200 (≈ 1.3 mM)
C/C=C/c1ccc(OC)cc1 [ANETHOLE]	200 (≈ 1.35 mM)	200 (≈ 1.35 mM)	100 (≈ 0.675 mM)	> 800	400 (≈ 2.7 mM)	200 (≈ 1.35 mM)	200 (≈ 1.35 mM)	100 (≈ 0.675 mM)	> 800	> 800	> 800	200 (≈ 1.35 mM)
CC1(C)CCC[C@]2(C)[C@@H](C=O)C(C=O)=CC[C@@H]12 [POLYGODIAL]	–	–	–	–	–	3.13 (≈ 0.0134 mM)	6.25 (≈ 0.0267 mM)	50 (≈ 0.213 mM)	–	–	–	–
CC1=CCC(O)(C(C)C)CC1 (centres undefined) [TERPINEOL]	> 800	> 800	800 (≈ 5.19 mM)	> 800	> 800	800 (≈ 5.19 mM)	800 (≈ 5.19 mM)	100 (≈ 0.648 mM)	800 (≈ 5.19 mM)	> 800	> 800	> 800
C=C1CC/C=C(/C)CC[C@@H]2[C@@H]1CC2(C)C [CARYOPHYLLENE]	100 (≈ 0.489 mM)	> 800	6.25 (≈ 0.0306 mM)	> 800	50 (≈ 0.245 mM)	> 800	> 800	> 800	> 800	> 800	> 800	> 800
CC1=CCC(C(C)C)=CC1 [GAMMA-TERPINENE]	> 800	> 800	50 (≈ 0.367 mM)	> 800	> 800	50 (≈ 0.367 mM)	100 (≈ 0.734 mM)	800 (≈ 5.87 mM)	> 800	> 800	> 800	100 (≈ 0.734 mM)
C=CC(C)(O)CCC=C(C)C (centres undefined) [LINALOOL]	800 (≈ 5.19 mM)	> 800	200 (≈ 1.3 mM)	> 800	800 (≈ 5.19 mM)	800 (≈ 5.19 mM)	400 (≈ 2.59 mM)	400 (≈ 2.59 mM)	800 (≈ 5.19 mM)	> 800	> 800	400 (≈ 2.59 mM)
CC1=CC[C@@H](C(C)(C)O)CC1 [ALPHA-TERPINEOL]	> 800	800 (≈ 5.19 mM)	100 (≈ 0.648 mM)	> 800	800 (≈ 5.19 mM)	800 (≈ 5.19 mM)	800 (≈ 5.19 mM)	400 (≈ 2.59 mM)	400 (≈ 2.59 mM)	> 800	> 800	400 (≈ 2.59 mM)
C=CCc1ccc(O)c(OC)c1 [EUGENOL]	800 (≈ 4.87 mM)	400 (≈ 2.44 mM)	50 (≈ 0.304 mM)	> 800	400 (≈ 2.44 mM)	800 (≈ 4.87 mM)	800 (≈ 4.87 mM)	100 (≈ 0.609 mM)	200 (≈ 1.22 mM)	> 800	800 (≈ 4.87 mM)	400 (≈ 2.44 mM)
CC12CCC(CC1)C(C)(C)O2 [EUCALYPTOL]	> 800	> 800	800 (≈ 5.19 mM)	> 800	> 800	> 800	> 800	> 800	> 800	> 800	> 800	> 800
C=CCc1ccc2c(c1)OCO2 [SAFROLE]	> 800	400 (≈ 2.47 mM)	50 (≈ 0.308 mM)	> 800	400 (≈ 2.47 mM)	200 (≈ 1.23 mM)	200 (≈ 1.23 mM)	100 (≈ 0.617 mM)	> 800	> 800	> 800	100 (≈ 0.617 mM)
CCCCCCCCCCCC(=O)O [DODECANOATE]	> 800	> 800	50 (≈ 0.25 mM)	> 800	> 800	> 800	> 800	> 800	> 800	> 800	> 800	> 800
C=CCc1ccc(OC)c(OC)c1 [METHYLEUGENOL]	800 (≈ 4.49 mM)	800 (≈ 4.49 mM)	200 (≈ 1.12 mM)	> 800	800 (≈ 4.49 mM)	800 (≈ 4.49 mM)	800 (≈ 4.49 mM)	200 (≈ 1.12 mM)	800 (≈ 4.49 mM)	> 800	800 (≈ 4.49 mM)	400 (≈ 2.24 mM)
